Measured values as given in paper PMC3846175 (Bioorganic & medicinal chemistry, 2013).
“And” between values parts separate entries of the source, which are not always exact repeats. Identical values can stand only once. Counter-ions that a name gives are not always drawn. Like-named read-outs stand apart in the source and are kept apart here.

What was measured:
T. b. r. STIB900 [1] = settings: mouse, ref [10], [14], [16], [23], cited from earlier work
T. b. brucei GVR35 [2] = settings: mouse; po 100 mg/kg for 5 days; ref [5]; cited from earlier work
[3] = system: Trypanosoma brucei rhodesiense STIB900; settings: read-out: T. b. r. IC50; strain STIB900; comparator data; ref [10], [16]; cited from earlier work
Plasmodium falciparum K1 [4] = settings: read-out: P. f. IC50; strain K1; comparator data; ref [10], [16]; cited from earlier work
T. b. r. STIB900 [5] = assay: T. b. r. STIB900 acute mouse model; type: in vivo, Trypanosoma brucei rhodesiense
poly(dA-dT)2 = assay: Thermal melting; type: binding
T. b. brucei GVR35 [6] = assay: T. b. brucei GVR35 CNS mouse model; type: in vivo, Trypanosoma brucei brucei
Outline: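 Second-stage (CNS) infection model in mice with T. b. brucei GVR35. The test compound was given orally at 100 mg/kg for 5 days, and a 10-day course was also run. The comparator was diminazene, given as a single 40 mg/kg intraperitoneal dose. Survival was the endpoint. Protocols were approved by the Canton Basel-Stadt veterinary authorities.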

Plasmodium falciparum K1 [7] = assay: In vitro assay with P. f. K1 strain; type: cell-based; settings: IC50 ratio
[8] = po 100 mg/kg for 5 days, 100 mg/kg

N=C(N)c1ccc(-c2ccc(-c3ccc(C(=N)N)cc3)o2)cc1 [2a, furamidine]
Cures (mice that survive and are parasite free for 60 days) (T. b. r. STIB900 [1]; ip 5 mg/kg daily for 4 days): 1/4
Survival (average days of survival) (T. b. r. STIB900 [1]; ip 5 mg/kg daily for 4 days): >46 days
Cures (mice that survive and are parasite free for 60 days) (T. b. r. STIB900 [1]; ip 20 mg/kg daily for 4 days): 3/4
Survival (average days of survival) (T. b. r. STIB900 [1]; ip 20 mg/kg daily for 4 days): >57.75 days

N=C(NO)c1ccc(-c2ccc(-c3ccc(/C(N)=N\O)cc3)o2)cc1 [2b]
Cures (mice that survive and are parasite free for 60 days) (T. b. r. STIB900 [1]; po 100 mg/kg daily for 4 days, 100 mg/kg): no cure and 0/4

CONC(=N)c1ccc(-c2ccc(-c3ccc(C(=N)NOC)cc3)o2)cc1 [2c, pafuramidine]
Cures (mice that survive and are parasite free for 60 days) (T. b. r. STIB900 [1]; po 10 mg/kg daily for 4 days): 4/4
Survival (average days of survival) (T. b. r. STIB900 [1]; po 10 mg/kg daily for 4 days): >60 days
Cures (mice that survive and are parasite free for 60 days) (T. b. r. STIB900 [1]; po 25 mg/kg daily for 4 days): 4/4
Survival (average days of survival) (T. b. r. STIB900 [1]; po 25 mg/kg daily for 4 days): >60 days
MSD (mean survival days) (T. b. brucei GVR35 [2]): >167.8 days
No. of mice cured (survival >180 days without parasitemia relapse) (T. b. brucei GVR35 [2]): 3/5

N=C(N)c1ccc(-c2ccc(-c3ccc(C(=N)N)cn3)o2)cc1 [3a]
IC50 [3]: 6.5 nM
IC50 (Plasmodium falciparum K1 [4]): 6.5 nM
Cures (mice that survive and are parasite free for 60 days) (T. b. r. STIB900 [1]; ip 5 mg/kg daily for 4 days): 3/4
Survival (average days of survival) (T. b. r. STIB900 [1]; ip 5 mg/kg daily for 4 days): >54.5 days
Cures (mice that survive and are parasite free for 60 days) (T. b. r. STIB900 [1]; ip 20 mg/kg daily for 4 days): 4/4
Survival (average days of survival) (T. b. r. STIB900 [1]; ip 20 mg/kg daily for 4 days): >60 days

CO/N=C(\N)c1ccc(-c2ccc(-c3ccc(/C(N)=N/OC)cn3)o2)cc1 [3c]
Cures (mice that survive and are parasite free for 60 days) (T. b. r. STIB900 [1]; po 25 mg/kg daily for 4 days): 4/4
Survival (average days of survival) (T. b. r. STIB900 [1]; po 25 mg/kg daily for 4 days): >60 days
MSD (mean survival days) (T. b. brucei GVR35 [2]): >180 days
No. of mice cured (survival >180 days without parasitemia relapse) (T. b. brucei GVR35 [2]): 5/5

N=C(N)c1ccc(-c2ccc(-c3ccc(C(=N)N)cn3)o2)nc1 [4a]
IC50 [3]: 21 nM
IC50 (Plasmodium falciparum K1 [4]): 83 nM
Cures (mice that survive and are parasite free for 60 days) (T. b. r. STIB900 [1]; ip 5 mg/kg daily for 4 days): 3/4
Survival (average days of survival) (T. b. r. STIB900 [1]; ip 5 mg/kg daily for 4 days): >49.5 days
Cures (mice that survive and are parasite free for 60 days) (T. b. r. STIB900 [1]; ip 20 mg/kg daily for 4 days): 4/4
Survival (average days of survival) (T. b. r. STIB900 [1]; ip 20 mg/kg daily for 4 days): >60 days

CO/N=C(\N)c1ccc(-c2ccc(-c3ccc(/C(N)=N/OC)cn3)o2)nc1 [4c]
Cures (mice that survive and are parasite free for 60 days) (T. b. r. STIB900 [1]; po 25 mg/kg daily for 4 days): 2/4
Survival (average days of survival) (T. b. r. STIB900 [1]; po 25 mg/kg daily for 4 days): >42 days
MSD (mean survival days) (T. b. brucei GVR35 [2]): >180 days
No. of mice cured (survival >180 days without parasitemia relapse) (T. b. brucei GVR35 [2]): 5/5

N=C(N)c1ccc(-c2cncc(-c3ccc(C(=N)N)cc3F)n2)c(F)c1 [15b, 2,6-Di-(4′-amidino-2′-fluorophenyl)pyrazine hydrochloride]
Cures (mice that survive and are parasite free for 60 days) (T. b. r. STIB900 [5]; ip 5 mg/kg daily for 4 days): no cures

N=C(N)c1ccc(-c2cncc(-c3ccc(C(=N)N)cn3)n2)cc1 [19a, 2-(4′-amidinophenyl)-6-(5′-amidinopyridin-2′-yl)pyrazine hydrochloride]
Decrease in ΔTm value relative to parent compound 10 (poly(dA-dT)2): 2 °C

N=C(N)c1ccc(-c2cncc(-c3ccc(C(=N)N)cn3)n2)nc1 [23a, 2,6-Di-(5′-amidinopyridin-2′-yl)pyrazine hydrochloride]
Decrease in ΔTm value relative to parent compound 10 (poly(dA-dT)2): 3.9 °C

N=C(N)c1ccc(-c2cncc(-c3ccc(C(=N)N)nc3)n2)cn1 [23b, 2,6-Di-(2′-amidinopyridin-5′-yl)pyrazine hydrochloride]
Decrease in ΔTm value relative to parent compound 10 (poly(dA-dT)2): 3.0 °C

N/C(=N\O)c1ccc(-c2cncc(-c3ccc(/C(N)=N\O)nc3)n2)cn1 [24b, 2,6-Di-(2′-N-hydroxyamidinopyridin-5′-yl)pyrazine hydrochloride]
Cures (mice that survive and are parasite free for 60 days) (T. b. r. STIB900 [5]; po 25 mg/kg daily for 4 days): cures of all mice
MSD (mean survival days) (T. b. brucei GVR35 [6]; po 100 mg/kg for 5 days): 67.2 days
No. of mice cured (survival >180 days without parasitemia relapse) (T. b. brucei GVR35 [6]; [8]): not curative and 0/5

CO/N=C(\N)c1ccc(-c2cncc(-c3ccc(/C(N)=N\OC)cn3)n2)nc1 [25a, 2,6-Di-(5′-N-methoxyamidinopyridin-2′-yl)pyrazine hydrochloride]
MSD (mean survival days) (T. b. brucei GVR35 [6]; po 100 mg/kg for 5 days): 95.2 days
No. of mice cured (survival >180 days without parasitemia relapse) (T. b. brucei GVR35 [6]; [8]): not curative and 0/5

N=C(N)c1ccc(-c2cnc(-c3ccc(C(=N)N)cc3)cn2)cc1 [compound 6]
IC50 [3]: 18 nM
IC50 (Plasmodium falciparum K1 [4]): 0.4 nM
Cures (mice that survive and are parasite free for 60 days) (T. b. r. STIB900 [1]; ip 5 mg/kg daily for 4 days, 5 mg/kg): no cure and 0/4

N=C(N)c1ccc(-c2cncc(-c3ccc(C(=N)N)cc3)n2)cc1 [compound 10, 2,6-Di-(4′-amidinophenyl)pyrazine hydrochloride]
Fold less potent than 6 against P. f. (Plasmodium falciparum K1 [7]): 25 fold

N/C(=N\O)c1ccc(-c2cncc(-c3ccc(/C(N)=N/O)cc3)n2)cc1 [compound 11, 2,6-Di-(4′-N-hydroxyamidinophenyl)pyrazine hydrochloride]
Cures (mice that survive and are parasite free for 60 days) (T. b. r. STIB900 [5]; po 25 mg/kg daily for 4 days): cures of all mice
No. of mice cured (survival >180 days without parasitemia relapse) (T. b. brucei GVR35 [6]; [8]): no cures and 0/5

CO/N=C(\N)c1ccc(-c2cncc(-c3ccc(/C(N)=N\OC)cc3)n2)cc1 [compound 12, 2,6-Di-(4′-N-methoxyamidinophenyl)pyrazine hydrochloride]
No. of mice cured (survival >180 days without parasitemia relapse) (T. b. brucei GVR35 [6]; po 100 mg/kg for 5 days): 2/5
No. of mice cured (survival >180 days without parasitemia relapse) (T. b. brucei GVR35 [6]; po 100 mg/kg for 10 days): 3/4
